Compounds with a hit are over-represented: about 1.6% of the library has one in this group of screens.
TDP2 inh: TDP2 (human) inhibition, absorbance primary screen; O95551; AID 720702; recombinant TDP2, T5PNP hydrolysis, p-nitrophenol absorbance 415 nm; actives 0.34% (n = 370,000); inhibition, % at 12.8 µM;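 active = inhibition above the mean of all tested compounds plus 3 SD, set per campaign, cut at about 25% in these data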;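 note: 0% = DMSO with enzyme and 100% = buffer with substrate but no TDP2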
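Test system: human TDP2 enzyme; Input: 120 nM TDP2 per well; Buffer or medium: Mg2+-containing Tris-HCl buffer, pH 7.5; Reagent: 5 mM T5PNP; Dosing: 12.8 µM single point, 1% DMSO; Incubation: reaction 2 h, 37 °C; Detection: p-Nitrophenol epi absorbance; Read-out: % inhibition relative to enzyme-containing and enzyme-free wells; Replicates: single well per compound.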
GSTO1 counter: blocks human GSTO1 in RBBP9 counter-screen. recombinant GSTO1, activity-based probe fluorescence polarization. inhibition, % at 5.96 µM. actives 1.1% (n = 300,000). AID 1974;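 active = inhibition above the campaign mean inhibition plus 3 SD, cut at about 35% in these data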;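 note: 0% = GSTO1-1 with DMSO and 100% = wells lacking GSTO1-1 enzyme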
Target sequence (P78417 whole entry, looked up): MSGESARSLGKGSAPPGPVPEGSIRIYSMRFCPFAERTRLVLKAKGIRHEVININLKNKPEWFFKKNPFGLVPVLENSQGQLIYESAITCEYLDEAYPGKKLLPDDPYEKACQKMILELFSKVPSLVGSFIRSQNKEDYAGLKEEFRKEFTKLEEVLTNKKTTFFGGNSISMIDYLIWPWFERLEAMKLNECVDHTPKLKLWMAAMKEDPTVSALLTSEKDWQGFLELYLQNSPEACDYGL
PAD4 FP inh: inhibitors of human PAD4; Q9UM07; recombinant PAD4, RCA probe fluorescence polarization; inhibition, % at 6.36 µM; actives 0.41% (n = 330,000); AID 485272;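 active = percent inhibition above a cutoff equal to the mean of all tested compounds plus 3 SD, cut at about 15% in these data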;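 note: 0% = PAD4 with RCA probe and DMSO and 100% = probe without PAD4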
GASC-1 inh: blocks human GASC-1 demethylase activity; GST-JMJD2C(1-420) H3K9me3 demethylation, DELFIA europium; AID 2099; actives 0.069% (n = 330,000); Q9H3R0; inhibition, % at 2.35 µM;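 active = more than half of a compound's replicate wells show inhibition beyond 50%, single wells judged on their own value; inconclusive = some, but no more than half, of replicates pass 50% inhibition; inactive = no replicate passes 50% inhibition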;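 note: signal counts dimethyl H3K9 product captured on neutravidin plate; 0% = median of DMSO wells and 100% = 0.3 times that DMSO median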
Apaf-1 inh: blocks human Apaf-1 apoptosome activity | O14727 | reconstituted apoptosome caspase-3 activity, DEVD-Rh110 fluorescence | inhibition, % at 20 µM | actives 0.71% (n = 330,000); active = inhibition of at least 40% at 20 µM;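 note: plate controls were DMSO wells for no effect and DEVD-CHO caspase inhibitor wells for full effect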
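Material: biochemical Apaf-1 apoptosome reconstitution. Medium: Hepes buffer, pH 7.5. Also added: cytochrome c activation, bis-DEVD rhodamine 110 substrate. Timing: 30 min compound preincubation, 50 min activation, room temperature. Measured by: rhodamine 110 fluorescence at Ex 480/Em 540 nm.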
UBC9 SUMO inh: inhibitors of human SUMOylation (UBC9); P63279; HTRF SUMOylation assay, SAE1/SAE2 + UBC9, in vitro; inhibition, % at 35 µM; actives 0.36% (n = 290,000); in the data active = inhibition above about 50%, passing the limit was not always enough; inconclusive = no clear call, values can overlap the other calls
Target sequence (P63279 whole entry, looked up): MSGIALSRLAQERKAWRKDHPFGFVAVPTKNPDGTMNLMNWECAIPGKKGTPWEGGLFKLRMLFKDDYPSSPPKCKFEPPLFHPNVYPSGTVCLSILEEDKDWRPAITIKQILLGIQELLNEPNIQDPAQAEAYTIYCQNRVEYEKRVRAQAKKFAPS
GSTO1 inh conf: GSTO1 (human) inhibition, confirmation. recombinant GSTO1, probe fluorescence polarization. inhibition, % at 5.96 µM. shares compounds with GSTO1 counter. actives 54% (n = 2,400);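 active = inhibition above the primary screen's cutoff, its mean inhibition plus 3 SD, cut at about 35% in these data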;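 note: loss of polarization as inhibitors block binding of rhodamine sulfonate ester activity probe; 0% = GSTO1 with DMSO and 100% = wells lacking GSTO1 enzyme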
GSTO1 recomb ABPP: GSTO1 (human) inhibition by gel ABPP | inhibition, % at 1 µM | shares compounds with GSTO1 counter | AID 463110 | actives 30% (n = 130) | recombinant GSTO1, gel ABPP SE-Rh probe fluorescence;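 active = inhibition of the enzyme GSTO1 above about 75%, limit read from the data; inactive = inhibition below that limit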
Active calls of the source: *; ? = inconclusive; · = no result shown.

SMILES	TDP2 inh	GSTO1 counter	PAD4 FP inh	GASC-1 inh	Apaf-1 inh	UBC9 SUMO inh	GSTO1 inh conf	others
Cc1ccc(N(NC(=O)C(O)(c2ccccc2)c2ccccc2)C(=O)CCl)cc1	-12.2	82.3*	7.3	-2.2	20.0	8.8	92.2*
CCN(Cc1ccc(OC)c(F)c1)C(=O)CCl	4.3	98.3*	-4.9	10.3	3.8	9.0	100.7*	GSTO1 recomb ABPP=47.0
CCOc1cc(N2CCOCC2)c(OCC)cc1NC(=O)C(C)C	-8.2	-4.9	2.4	31.3	-7.8	5.1	·
Nc1ccc2nc(-c3ccccc3)sc2c1	1.1	1.6	-4.8	-5.3	3.5	56.6*	·
CCCC1CCC2(CC1)CCC2OC(=O)Nc1cccc(C(F)(F)F)c1 (stereo not drawn)	-8.3	·	·	·	·	·	·
COC(=O)CC1C(=O)NC2CCCCC2N1C(=O)CCl (stereo not drawn)	6.8	54.0*	3.6	18.5	-12.3	8.3	79.0*
O=[N+]([O-])c1ccc(OCCCN2CCC(C(O)(c3ccccc3)c3ccccc3)CC2)c(Cl)c1	-9.0	·	·	·	·	·	·
COc1ccccc1NC(=O)OCCN1CCCC12CCC(c1ccccc1)CC2 (stereo not drawn)	2.0	·	·	·	·	·	·
CC(COc1ccc(CC#N)cc1)CN1CCC(C(O)(c2ccccc2)c2ccccc2)CC1 (stereo not drawn)	-16.7	·	·	·	·	·	·
COc1ccc(Cn2cc(CN3[C@@H](CC(C)C)COc4ccc(Cl)cc4S3(=O)=O)nn2)cc1	-1.5	·	·	·	·	·	·
O=c1[nH]c2ccc(Br)cc2c(-c2ccccc2)c1CN1CCOCC1	5.8	63.7*	5.4	-2.8	23.8	11.3	1.6
CC(=O)N1C(=O)C2(C(C#N)=C(N)Oc3c2c(C)nn3-c2ccccc2)c2ccccc21 (stereo not drawn)	21.1	29.8	-0.9	-1.6	7.2	-6.2	·
O=C(NC1CCCCN(Cc2ccc(OC(F)(F)F)cc2)C1=O)c1ccc2ccccc2c1 (stereo not drawn)	-2.6	·	·	·	·	·	·
CC(=O)C(=Nc1ccccc1Cl)NNc1ccc(Cl)cc1	-3.4	39.7*	-1.6	-5.1	23.5	5.5	10.5
CCn1c(=O)n2n(c1=O)[C@H]1C[N+](Cc3ccc4c(c3)OCO4)=C(N)NC1=C(C)C2	4.7	·	·	·	·	·	·
CC(=O)Nc1sc(NC(=O)c2ccccc2)nc1-c1cccs1	-6.2	-1.8	-3.3	4.7	-23.5	3.0	·
Nc1ccc(N2CCCCC2)cc1N1CCCCC1	3.5	56.9*	-25.2	-7.1	32.8	8.5	6.6
O=C(Nc1ccccc1)NN(C(=O)CCl)c1ccccc1	4.1	82.4*	-1.8	-6.5	6.6	21.8	87.7*
Nc1cc(-c2ccncc2)c[nH]c1=O	23.0	41.5*	-0.5	?	7.7	0.2	6.7
COc1cccc(NC(=O)Nc2cccc(C(=O)O)c2)c1	5.8	-1.8	-0.2	9.2	-6.0	14.5	·
COC(=O)[C@H]1C[C@@]2(n3ccc4ccccc43)c3ccccc3N(S(=O)(=O)c3ccccc3)[C@H]2N1C(=O)CNC1CCCCC1	3.7	·	·	·	·	·	·
COC(=O)[C@]12C[C@H](CC(=O)NCc3cccs3)C(=O)N(Cc3ccc(Cl)cc3Cl)C1=C[C@H](COCc1ccccc1)O[C@@H]2C	3.9	·	·	·	·	·	·
O=[N+]([O-])c1ccc(Cl)c(/C=N/n2c(-c3ccncc3)n[nH]c2=S)c1	14.1	49.7*	0.4	1.7	-1.6	12.4	9.9
